Experimental data taken from publication PMC7731903 (Clinical cancer research : an official journal of the …, 2018).
Entries after “also recorded” stand apart in the source; their conditions may differ. Each block holds one compound with its values, some of them ahead of it.

What was measured:
Type in all cases: in vivo, human
[1] = Vincristine plasma PK in presence; conditions: for AUC / AUC(0-inf) / clearance / Cmax / half-life: human, plasma, intravenous; for AUC: Geometric mean AUCτ (CV); for AUC(0-inf): Geometric mean AUC∞ (CV); for clearance: Geometric mean CL (CV); for Cmax: Geometric mean Cmax (CV); for half-life: Mean t1/2z (st. dev)
[2] = tested on: relapsed/refractory aggressive B-cell lymphoma; assay: Antitumor activity, investigator-assessed response
[3] = Alisertib plasma PK in patients; conditions: for AUC / Cmax / Tmax: human, plasma, oral; for AUC: Geometric mean AUCτ (CV); for Cmax: Geometric mean Cmax (CV)
Outline: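 Patients with relapsed/refractory aggressive B-cell NHL took oral test compound twice daily on days 1–7 of 21-day cycles, at 30 to 50 mg b.i.d. Cohorts received it with rituximab 375 mg/m2 i.v. on day 1, with or without vincristine 1.4 mg/m2 (max 2 mg) i.v. on days 1 and 8. Blood was drawn at prespecified times after the morning dose on cycle 1 days 1 and 7. Cmax, tmax and AUCτ were derived by noncompartmental analysis.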

non-GCB DLBCL = assay: Best response by cell of origin; conditions: non-GCB-derived disease, 20 patients (MR + MRV)
GCB DLBCL = assay: Best response by cell of origin; conditions: MR + MRV; P = 0.058 vs non-GCB, two-sided Fisher exact test
[4] = 30 mg, alisertib 30 mg b.i.d. cohort, C1D1 (alisertib present), n=4
[5] = 30 mg, alisertib 30 mg b.i.d. cohort, C2D1 (alisertib absent), n=3
[6] = 30 mg, alisertib 30 mg b.i.d. cohort, C2D1 (alisertib absent), n=4
[7] = 40 mg, alisertib 40 mg b.i.d. cohort, C2D1 (alisertib absent), n=17
[8] = 40 mg, alisertib 40 mg b.i.d. cohort, C1D1 (alisertib present), n=22
[9] = 40 mg, alisertib 40 mg b.i.d. cohort, C2D1 (alisertib absent), n=16
[10] = 40 mg, alisertib 40 mg b.i.d. cohort, C1D1 (alisertib present), n=25
[11] = 50 mg, alisertib 50 mg b.i.d. cohort, C1D1 (alisertib present), n=3
[12] = 50 mg, alisertib 50 mg b.i.d. cohort, C2D1 (alisertib absent), n=2
[13] = 30 mg, MRV, alisertib 30 mg b.i.d., C1D1, n=4
[14] = 30 mg, MRV, alisertib 30 mg b.i.d., C1D7, n=4
[15] = 40 mg, MRV, alisertib 40 mg b.i.d., C1D7, n=20
[16] = 50 mg, MR, alisertib 50 mg b.i.d., C1D7, n=12
[17] = 50 mg, MRV, alisertib 50 mg b.i.d., C1D1, n=3
[18] = 50 mg, MRV, alisertib 50 mg b.i.d., C1D7, n=2

Geometric mean ratio of vincristine AUC∞, presence vs absence of alisertib ([1]; MRV RP2D (alisertib 40 mg b.i.d.), 90% CI 82–115, n = 22): 97%
AUC [1, 4]: 69.2 ng·h/mL
AUC ([1]; 30 mg, alisertib 30 mg b.i.d. cohort, C2D1 (alisertib absent), n=2): 60.8 ng·h/mL
AUC(0-inf) [1, 4]: 77 ng·h/mL
AUC(0-inf) [1, 5]: 69 ng·h/mL
clearance [1, 4]: 432 mL/min
clearance [1, 6]: 483 mL/min
Cmax [1, 6]: 98.2 ng/mL
half-life [1, 4]: 20.2 h
half-life [1, 5]: 19.9 h
AUC ([1]; 40 mg, alisertib 40 mg b.i.d. cohort, C1D1 (alisertib present), n=24): 60.1 ng·h/mL
AUC [1, 7]: 67.8 ng·h/mL
AUC(0-inf) [1, 8]: 78 ng·h/mL
AUC(0-inf) [1, 9]: 77 ng·h/mL
clearance [1, 10]: 427 mL/min
clearance [1, 7]: 432 mL/min
Cmax [1, 10]: 82.9 ng/mL
Cmax [1, 7]: 87.3 ng/mL
half-life [1, 8]: 20 h
half-life [1, 9]: 20.2 h
AUC [1, 11]: 98 ng·h/mL
AUC [1, 12]: 68.4 ng·h/mL
AUC(0-inf) [1, 11]: 111 ng·h/mL
clearance [1, 11]: 300 mL/min
Cmax [1, 11]: 149 ng/mL
Cmax [1, 12]: 120 ng/mL
half-life [1, 11]: 25.6 h
Cmax ([1]; vincristine 1.4 mg/m^2 + rituximab, alisertib 30 mg b.i.d. cohort, C1D1 (alisertib present), n=4): 120 ng/mL
Structure (SMILES): CC[C@]1(O)C[C@H]2CN(CCc3c([nH]c4ccccc34)[C@@](C(=O)OC)(c3cc4c(cc3OC)N(C=O)[C@H]3[C@@](O)(C(=O)OC)[C@H](OC(C)=O)[C@]5(CC)C=CCN6CC[C@]43[C@@H]65)C2)C1 [vincristine]

AUC [3, 13]: 5.22 µM·h
AUC [3, 14]: 11.8 µM·h
Cmax [3, 13]: 841 nM
Cmax [3, 14]: 1660 nM
Tmax ([3]; 30 mg, Median Tmax (range), MRV, alisertib 30 mg b.i.d., C1D1, n=4): 3.5 h
Tmax ([3]; 30 mg, Median Tmax (range), MRV, alisertib 30 mg b.i.d., C1D7, n=4): 3.1 h
AUC ([3]; 40 mg, MRV, alisertib 40 mg b.i.d., C1D1, n=22): 7.44 µM·h
AUC [3, 15]: 14.9 µM·h
Cmax ([3]; 40 mg, MRV, alisertib 40 mg b.i.d., C1D1, n=25): 1090 nM
Cmax [3, 15]: 1950 nM
Tmax ([3]; 40 mg, Median Tmax (range), MRV, alisertib 40 mg b.i.d., C1D1, n=25): 3 h
Tmax ([3]; 40 mg, Median Tmax (range), MRV, alisertib 40 mg b.i.d., C1D7, n=20): 3.1 h
AUC ([3]; 50 mg, MR, alisertib 50 mg b.i.d., C1D1, n=12): 8.61 µM·h
AUC [3, 16]: 18.7 µM·h
AUC [3, 17]: 11.2 µM·h
AUC [3, 18]: 31.8 µM·h
Cmax ([3]; 50 mg, MR, alisertib 50 mg b.i.d., C1D1, n=13): 1400 nM
Cmax [3, 16]: 2590 nM
Cmax [3, 17]: 1670 nM
Cmax [3, 18]: 3500 nM
Tmax ([3]; 50 mg, Median Tmax (range), MR, alisertib 50 mg b.i.d., C1D1, n=13): 3 h
Tmax ([3]; 50 mg, Median Tmax (range), MR, alisertib 50 mg b.i.d., C1D7, n=12): 2 h
Tmax ([3]; 50 mg, Median Tmax (range), MRV, alisertib 50 mg b.i.d., C1D1, n=3): 6.1 h
Tmax ([3]; 50 mg, Median Tmax (range), MRV, alisertib 50 mg b.i.d., C1D7, n=2): 2.5 h
Tmax ([3]; tmax after dose, with both MR and MRV): ~3 h
Increase of alisertib exposures with dose ([3]; over the range of 30 to 50 mg b.i.d.): approximately dose-proportional
Structure (SMILES): COc1cc(Nc2ncc3c(n2)-c2ccc(Cl)cc2C(c2c(F)cccc2OC)=NC3)ccc1C(=O)O [alisertib]
ORR (CR + PR) ([2]; 37 response-evaluable patients (MR + MRV), n = 14): 38%
CR ([2]; Total MR + MRV, N=37): 7 (19) n (%)
ORR (CR + PR) ([2]; Total MR + MRV, N=37): 14 (38) n (%)
PD ([2]; Total MR + MRV, N=37): 11 (30) n (%)
PR ([2]; Total MR + MRV, N=37): 7 (19) n (%)
Complete responses (CR) ([2]; all patients (MR + MRV)): Seven
Median PFS ([2]; all patients (MR + MRV)): 5.1 months
Partial responses (PRs) ([2]; all patients (MR + MRV)): 7 patients
Median DOR ([2]; patients with a best response of CR, range 9.0–35.7): 14.3 months
Median PFS ([2]; patients with a best response of CR, range 10.1–36.9): 16.4 months
Median DOR ([2]; responding patients (MR + MRV)): 10.2 months
Patients achieving first response by the end of cycle 2 ([2]; responding patients (MR + MRV)): 57%
PR as best response (non-GCB DLBCL; 3 patients): 15%
CR as best response (non-GCB DLBCL; 6 patients): 30%
Objective response in GCB-derived disease (GCB DLBCL): None of the 7 response-evaluable patients; also recorded: no patients with GCB-derived disease (9/29) achieved an objective response
